Assay outcomes: PubChem, several laboratories
Most compounds without a hit are left out; they make up all but 4.8% or so of the library.
PAFAH1B2 FP inh – inhibitors of human PAFAH1B2; P68402; recombinant PAFAH1B2, FP-rhodamine activity probe, fluorescence polarization; inhibition, % at 3.39 µM; 1.2% of 340,000 active;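 active means inhibition above the mean of all tested compounds plus 3 SD, cut at about 24% in these data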
Target sequence (P68402 whole entry, looked up): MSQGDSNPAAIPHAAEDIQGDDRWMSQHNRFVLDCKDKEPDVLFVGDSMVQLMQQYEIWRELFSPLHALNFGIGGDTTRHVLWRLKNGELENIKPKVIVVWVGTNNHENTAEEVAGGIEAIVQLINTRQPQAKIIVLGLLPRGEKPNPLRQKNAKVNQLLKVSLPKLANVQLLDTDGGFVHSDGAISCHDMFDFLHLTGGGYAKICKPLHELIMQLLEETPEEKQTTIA
UCH37 DUB inh – human UCH37 deubiquitinating enzyme inhibition; AID 588478; 0.33% of 330,000 active; inhibition, % (no concentration beside the values); purified proteasome/UCH37, Ub-AMC cleavage fluorescence; Q9Y5K5;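 active means mean inhibition over replicate wells above about 20%, limit read from the data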
Target sequence (Q9Y5K5 whole entry, looked up): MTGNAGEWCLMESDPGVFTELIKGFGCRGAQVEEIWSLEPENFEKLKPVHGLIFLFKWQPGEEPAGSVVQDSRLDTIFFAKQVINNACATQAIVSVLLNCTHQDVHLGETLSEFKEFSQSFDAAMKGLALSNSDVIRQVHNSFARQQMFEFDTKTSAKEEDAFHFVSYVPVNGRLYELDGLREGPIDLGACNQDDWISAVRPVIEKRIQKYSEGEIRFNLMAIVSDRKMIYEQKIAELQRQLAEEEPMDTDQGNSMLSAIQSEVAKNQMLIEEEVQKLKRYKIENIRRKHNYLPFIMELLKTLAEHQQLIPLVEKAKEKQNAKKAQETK
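Material: human UCH37 enzyme supplied as purified proteasome complex / Amount: 0.15 nM proteasome as dispensed / Buffer or medium: pH 7.4 Tris-HCl (50 mM) with ovalbumin, ATP-MgCl2, DTT / Times: preincubation 30 min, reaction 25 min, room temperature / Technique: AMC fluorescence from Ub-AMC cleavage, excitation 355 nm, emission 460 nm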
NR3A LBD binder – NR3A (human) ligand-binding domain modulation; 2.5% of 340,000 active; NR3A LBD differential scanning fluorimetry, Tm shift; 0% = protein alone, 100% = glycine-bound protein; Tm shift relative to glycine control, % at 25 µM;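 active means melting temperature shift of at least 10% of the positive control shift, at one fixed dose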
PAFAH1B3 FP inh – PAFAH1B3 (human) inhibition. Q15102. recombinant PAFAH1B3, FP-rhodamine probe, fluorescence polarization. 0.28% of 340,000 active. AID 492972. inhibition, % at 3.39 µM;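 active means inhibition above the screen-wide average of all tested compounds plus 3 SD, cut at about 25% in these data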
PAFAH2 inh – PAFAH2 (human) inhibition | 0.99% of 340,000 active | recombinant PAFAH2, FP-rhodamine activity probe, fluorescence polarization | AID 492956 | inhibition, % at 3.39 µM;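 active means inhibition above the mean over all tested compounds plus 3 SD, cut at about 30% in these data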;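 further: inhibitors block probe labeling of enzyme so polarization drops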
pPAFAH FP inh – pPAFAH (human) enzyme inhibition. recombinant pPAFAH, FP-rhodamine probe fluorescence polarization. AID 463082. inhibition, % at 3.39 µM. Q13093. 1.5% of 330,000 active;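 active means inhibition above the mean inhibition across the screen plus 3 SD, cut at about 25% in these data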;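 further: inhibitors block binding of the rhodamine activity-based probe so polarization drops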
Hits are given with their value; n = inactive; x = no result shown; ! = a repeat was not active.

SMILES | PAFAH1B2 FP inh | UCH37 DUB inh | NR3A LBD binder | PAFAH1B3 FP inh | PAFAH2 inh | pPAFAH FP inh
Cc1nc2ccc(NC(=O)c3ccc(S(=O)(=O)N(C)C)cc3)cc2s1 | n | n | 10 | n | n | n
CC(=O)C(=NNc1ccccc1Cl)Sc1cccc2cccnc12 | x | n | x | x | x | x
COc1ccc(NS(=O)(=O)c2cccc(C(=O)N3CCCCCC3)c2)cc1 | n | n | n | n | n | 31.1
COc1ccc(NC(=S)Nc2cccc(Cl)c2)cc1OC | n | n | n | n | n | n
COc1ccc(/C=C2\CC/C(=C\c3ccc(OC)c(OC)c3)C2=O)cc1OC | n | n | 16 | n | n | n
COc1cc(NS(=O)(=O)c2cc(C(=O)NCCc3ccccn3)ccc2OC)cc(OC)c1 | n | n | 11 | n | n | n
CCOc1ccccc1-n1c(C)nc2cc(C(=O)O)ccc21 | n | n | n | n | n | n
CN(C)N=Cc1ccc(P(c2ccc(C=NN(C)C)o2)c2ccc(C=NN(C)C)o2)o1 | x | n | x | x | x | x
Brc1ccccc1-n1nnc(-c2nccs2)n1 | n | 25 | n | n | n | n
COc1ccc(NC(=O)C2CCN(S(=O)(=O)c3c(C)noc3C)CC2)cc1Cl | n | n | 15.7 | n | n | n
O=[N+]([O-])c1cc(C=NN/C(=N/c2ccccn2)c2ccccn2)ccc1O | x | n | x | x | x | x
Clc1ccc(Oc2cccc(/C=N/n3cnnc3)c2)cc1 | n | x | n | n | n | n
Cc1cc(C)c(O)c(-c2cc(C(=O)Nc3ccc(S(=O)(=O)N4CCOCC4)cc3)[nH]n2)c1 | n | n | 23 | n | n | n
CSc1nc(N(CCO)CCO)c2sc3nc(-c4ccco4)c4c(c3c2n1)CCC4 | n | n | n | n | 31.3 | x
COc1ccc2cc(C(=O)Nc3ccc(O)cc3)sc(=O)c2c1OC | n | x | 31 | n | n | n
CCOc1ccc2nc(NC(=O)c3ccc(S(=O)(=O)N4CCOCC4)cc3)sc2c1 | n | n | 29.3 | n | n | n
Cc1ccc2nc(-c3ccc(NC(=O)C(C)N4C(=O)c5ccccc5C4=O)cc3)sc2c1 (centres undefined) | n | n | 15.9 | n | n | n
O=C(COc1ccc(Cl)cc1Cl)NN=Cc1ccc(OC2OC(CO)C(O)C(O)C2O)cc1 (centres undefined) | x | n | x | x | x | x
O=C(NC(C(=O)NN=Cc1cccc2ccccc12)c1n[nH]c(=O)c2ccccc12)c1ccccc1 (centres undefined) | x | n | x | x | x | x
CC(=O)c1c(C)[nH]c(C(=O)OCC(=O)Nc2ccc3[nH]c(=O)[nH]c3c2)c1C | n | n | 21 | n | n | n
O=C(COc1ccc(Cl)cc1Cl)NN=CC1CC=CCC1 (centres undefined) | x | n | x | x | x | x
CCN(CC)c1ccc(/C=C(\C#N)C(=O)c2ccc(Br)cc2)cc1 | 55 | n | n | 41 | 81 | n
CCN(CC)c1ccc(C(=O)OCC(=O)NCC2CCCO2)cc1 (centres undefined) | n | n | n | n | 73 | 32
CCOC(=O)c1ccc(S(=O)(=O)NCC(c2ccc(N(C)C)cc2)c2c[nH]c3ccccc23)cc1 (centres undefined) | n | n | 16 | n | n | n
CCN(c1ccccc1)S(=O)(=O)c1cc(C(=O)Nc2ccc(F)c(F)c2)ccc1F | n | n | 10.5 | n | n | n
SMILES | PAFAH1B2 FP inh | UCH37 DUB inh | NR3A LBD binder | PAFAH1B3 FP inh | PAFAH2 inh | pPAFAH FP inh
O=[N+]([O-])c1cccc2ccc(/C=C/c3cccc(Br)c3)nc12 | n | n | 23.0 | n | n | n
CCCCCCC(=O)O | n | n | n | n | n | n
COc1ccc(/C=C/c2nc3cc(-c4ccccc4)ccc3o2)cc1O | n | n | 17 | n | n | n
O=C(CO/N=C/c1ccc(OC(F)F)cc1)NC1CCCCC1 | n | x | n | n | n | n
N#Cc1ccccc1COC(=O)c1ccc2c(c1)OCO2 | n | n | n | n | n | n
CCc1ccc(NC(=O)CC(C)=NNC(=O)COc2ccccc2C)cc1 | x | n | x | x | x | x
COc1ccc(C(=O)NNC(=O)c2ccc(S(=O)(=O)N3CCCCC3)cc2)cc1 | n | n | n | n | n | n
Brc1ccc(-c2noc(CCc3ccccc3)n2)o1 | 28.4 | n | n | n | n | n
COc1cccc(-c2csc(N3CCN(C(=O)Nc4ccc(Cl)cc4)CC3)n2)c1 | n | n | 15.2 | n | n | n
NC(Cc1ccccc1Sc1ccccc1)=NO | x | n | x | x | x | x
COc1ccccc1OCCOCCOc1ccccc1Cl | n | n | n | n | n | n
CCOC(=O)CNc1ncc(C(F)(F)F)cc1Cl | n | n | n | n | n | n
COc1ccc2cc(C(=O)Nc3ccc(Cl)cc3)sc(=O)c2c1OC | n | n | 22 | n | n | n
COc1ccc(-c2csc(NC(=S)NC(=O)/C=C/c3ccco3)n2)cc1OC | n | n | 12.6 | n | n | n
O=C(COC(=O)c1cc(Br)ccc1O)NC1CCCCCC1 | n | n | n | n | n | n
Cc1onc(-c2ccccc2)c1C(=O)NN=Cc1cccs1 | x | n | x | x | x | x
CCOc1ccc(Nc2nc(Cc3nnc(SCC(=O)O)o3)cs2)cc1 | n | n | n | n | n | 28.0
O=C(COC(=O)[C@H](Cc1c[nH]c2ccccc12)NC(=O)c1ccc(Cl)cc1)Nc1ccc2c(c1)OCO2 | n | n | 19.7 | n | n | n
C/C(=N\OC(=O)c1ccc(Cl)c(Cl)c1)c1sc(C)nc1C | n | x | n | n | n | 34
COC(=O)c1ccccc1NC(=O)CN1CCC(C(=O)c2ccc3c(c2)OCCO3)CC1 | n | n | n | n | n | 32.6
COc1cc(/C=C/C(=O)OCC(=O)N2CCC(Cc3ccccc3)CC2)ccc1O | n | n | n | n | n | n
COc1ccc(NN=C(N=Nc2nc(C)cc(=O)[nH]2)c2ccccc2)cc1 | x | n | x | x | x | x
COc1ccc(C=C2SC(=O)NC2=O)cc1OC | n | n | 16 | n | n | x
CCOc1ccc(C=NNC(=O)c2cccc3ccccc23)c(OCC)c1 | x | n | x | x | x | x
O=C(Nc1ccccc1)Nc1cccc2cccnc12 | n | n | 13 | n | n | n
SMILES | PAFAH1B2 FP inh | UCH37 DUB inh | NR3A LBD binder | PAFAH1B3 FP inh | PAFAH2 inh | pPAFAH FP inh
Cc1cc(Nc2cccc(F)c2)nc(-c2ccccc2O)n1 | n | n | 29.6 | n | n | n
Brc1ccc(-c2nc(NN=Cc3cccnc3)c3ccccc3n2)cc1 | x | n | x | x | x | x
COc1ccc(N=C2NN=C(c3ccc4c(c3)OCCO4)CS2)cc1 | n | n | n | n | n | n
CCOc1ccc(NC(=O)CCn2c(=O)[nH]c3ccsc3c2=O)cc1 | n | n | 19 | n | n | n
Cc1ccc(NC(=O)c2ccc(C)c(S(=O)(=O)N3CCOCC3)c2)nc1 | n | x | n | n | n | n
O=C(Nc1ccccc1Cl)Nc1cccnc1Cl | n | n | 18.7 | n | n | n
